ChEMBL document CHEMBL1138555, “N-acylated and N,N'-diacylated imidazolidine-2-thione derivatives and N,N'-diacylated tetrahydropyrimidine-2(1H)-thione analogues: synthesis and antiproliferative activity” (Eur J Med Chem, 2009)

How the values were obtained:
MT4 = assay: Antiproliferative activity against human MT4 cells assessed as reduction of growth by MTT assay; assay type: functional, cell-based
In short: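 MT-4 lymphoblastoid T cells (ATCC) in RPMI 1640 with 10% FCS, penicillin/streptomycin, checked for mycoplasma. 1 × 10⁴ mock-infected cells per well with serial dilutions from a 100 mM DMSO stock. Incubated 4 days at 37 °C, viable cells counted by MTT. IC50 versus untreated controls by linear regression. Mean of three separate experiments.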

HL-60(TB) = assay: Growth inhibition of human HL-60(TB) cells after 48 hrs by sulforhodamine B assay; assay type: functional; details: HL-60, 48 h
In short: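 NCI 60-cell-line screen protocol: cells exposed to compound at five 10-fold dilutions from 10^-4 to 10^-8 M for the last 48 h of a 72 h incubation. Sulforhodamine B protein assay estimated viability/growth. GI50 (50% growth inhibition) derived; where not reached or exceeded, reported as greater or less than the highest or lowest concentration tested.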

MOLT-4 = assay: Growth inhibition of human MOLT4 cells after 48 hrs by sulforhodamine B assay; assay type: functional; details: MOLT-4, 48 h
In short: (§1)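 NCI screen panel. Five 10-fold concentrations from 10^-4 to 10^-8 M. Exposure for the last 48 h of a 72 h incubation. Growth estimated by sulforhodamine B protein assay. GI50 is the concentration giving 50% growth inhibition. Where that level was not reached or was exceeded, the value is given as above or below the highest or lowest concentration tested.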

HOP-62 = assay: Growth inhibition of human HOP62 cells after 48 hrs by sulforhodamine B assay; assay type: functional; details: HOP-62, 48 h; in short: as §1
HOP-92 = assay: Growth inhibition of human HOP92 cells after 48 hrs by sulforhodamine B assay; assay type: functional; details: HOP-92, 48 h; in short: as §1
NCI-H226 = assay: Growth inhibition of human NCI-H226 cells after 48 hrs by sulforhodamine B assay; assay type: functional; details: NCI-H226, 48 h; in short: as §1
NCI-H322M = assay: Growth inhibition of human NCI-H322M cells after 48 hrs by sulforhodamine B assay; assay type: functional; in short: as §1
NCI-H460 = assay: Growth inhibition of human NCI-H460 cells after 48 hrs by sulforhodamine B assay; assay type: functional; details: NCI-H460, 48 h; in short: as §1
NCI-H522 = assay: Growth inhibition of human NCI-H522 cells after 48 hrs by sulforhodamine B assay; assay type: functional; details: NCI-H522, 48 h; in short: as §1
HCT-116 = assay: Growth inhibition of human HCT116 cells after 48 hrs by sulforhodamine B assay; assay type: functional; details: HCT-116, 48 h; in short: as §1
KM12 = assay: Growth inhibition of human KM12 cells after 48 hrs by sulforhodamine B assay; assay type: functional; details: KM12, 48 h; in short: as §1
SF-268 = assay: Growth inhibition of human SF268 cells after 48 hrs by sulforhodamine B assay; assay type: functional; details: SF-268, 48 h; in short: as §1
SNB-75 = assay: Growth inhibition of human SNB75 cells after 48 hrs by sulforhodamine B assay; assay type: functional; details: SNB-75, 48 h
In short: (§2)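 NCI in vitro panel screen. Compounds tested at five 10-fold dilutions, 10^-4 to 10^-8 M. Cells in 96-well plates were exposed for the last 48 h of a 72 h incubation. Viability/growth was read by sulforhodamine B protein assay. GI50 is the concentration giving 50% growth inhibition. Values beyond the tested range are reported as greater or less than the maximum or minimum concentration.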

U-251 = assay: Growth inhibition of human U251 cells after 48 hrs by sulforhodamine B assay; assay type: functional; details: U-251, 48 h; in short: as §2
LOX IMVI = assay: Growth inhibition of human LOXIMVI cells after 48 hrs by sulforhodamine B assay; assay type: functional; in short: as §1
Malme-3M = assay: Growth inhibition of human MALME-3M cells after 48 hrs by sulforhodamine B assay; assay type: functional; in short: as §1
M14 = assay: Growth inhibition of human M14 cells after 48 hrs by sulforhodamine B assay; assay type: functional; details: M14, 48 h; in short: as §1
SK-MEL-28 = assay: Growth inhibition of human SK-MEL-28 cells after 48 hrs by sulforhodamine B assay; assay type: functional; details: SK-MEL-28, 48 h; in short: as §1
UACC-257 = assay: Growth inhibition of human UACC257 cells after 48 hrs by sulforhodamine B assay; assay type: functional; details: UACC-257, 48 h; in short: as §2
UACC-62 = assay: Growth inhibition of human UACC62 cells after 48 hrs by sulforhodamine B assay; assay type: functional; details: UACC-62, 48 h; in short: as §2
IGROV-1 = assay: Growth inhibition of human IGROV1 cells after 48 hrs by sulforhodamine B assay; assay type: functional; details: IGROV-1, 48 h; in short: as §1
OVCAR-3 = assay: Growth inhibition of human OVCAR-3 cells after 48 hrs by sulforhodamine B assay; assay type: functional; details: OVCAR-3, 48 h; in short: as §1
OVCAR-8 = assay: Growth inhibition of human OVCAR8 cells after 48 hrs by sulforhodamine B assay; assay type: functional; details: OVCAR-8, 48 h; in short: as §1
SK-OV-3 = assay: Growth inhibition of human SKOV3 cells after 48 hrs by sulforhodamine B assay; assay type: functional; details: SK-OV-3, 48 h; in short: as §1
786-0 = assay: Growth inhibition of human 786-0 cells after 48 hrs by sulforhodamine B assay; assay type: functional; details: 786-0, 48 h; in short: as §1
A498 = assay: Growth inhibition of human A498 cells after 48 hrs by sulforhodamine B assay; assay type: functional; details: A498, 48 h; in short: as §1
ACHN = assay: Growth inhibition of human ACHN cells after 48 hrs by sulforhodamine B assay; assay type: functional; in short: as §1
CAKI-1 = assay: Growth inhibition of human Caki1 cells after 48 hrs by sulforhodamine B assay; assay type: functional; details: CAKI-1, 48 h; in short: as §1
SN12C = assay: Growth inhibition of human SN12C cells after 48 hrs by sulforhodamine B assay; assay type: functional; in short: as §2
TK-10 = assay: Growth inhibition of human TK10 cells after 48 hrs by sulforhodamine B assay; assay type: functional; details: TK-10, 48 h; in short: as §2
PC-3 = assay: Growth inhibition of human PC3 cells after 48 hrs by sulforhodamine B assay; assay type: functional; details: PC-3, 48 h; in short: as §1
DU-145 = assay: Growth inhibition of human DU145 cells after 48 hrs by sulforhodamine B assay; assay type: functional; details: DU-145, 48 h; in short: as §1
MCF7 = assay: Growth inhibition of human MCF7 cells after 48 hrs by sulforhodamine B assay; assay type: functional; details: MCF7, 48 h; in short: as §1
MDA-MB-231 = assay: Growth inhibition of human MDA-MB-231 cells after 48 hrs by sulforhodamine B assay; assay type: functional; details: MDA-MB-231, 48 h; in short: as §1
[1] = Growth inhibition of human Hs 578T cells after 48 hrs by sulforhodamine B assay; assay type: functional; in short: as §1
MDA-MB-435 = assay: Growth inhibition of human MDA-MB-435 cells after 48 hrs by sulforhodamine B assay; assay type: functional; details: MDA-MB-435, 48 h; in short: as §1
MDA-N = assay: Growth inhibition of human MDA-N cells after 48 hrs by sulforhodamine B assay; assay type: functional
In short: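 NCI screen panel. Five 10-fold concentrations from 10^-4 to 10^-8 M. Exposure for the last 48 h of a 72 h incubation. Growth estimated by sulforhodamine B protein assay. Where that level was not reached or was exceeded, the value is given as above or below the highest or lowest concentration tested.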

BT-549 = assay: Growth inhibition of human BT549 cells after 48 hrs by sulforhodamine B assay; assay type: functional; details: BT-549, 48 h; in short: as §1
EKVX = assay: Growth inhibition of human EKVX cells after 48 hrs by sulforhodamine B assay; assay type: functional; in short: as §1

SMILES	IC50 (MT4) [µM]	GI50 (HL-60(TB)) [µM]	GI50 (MOLT-4) [µM]	GI50 (HOP-62) [µM]	GI50 (HOP-92) [µM]	GI50 (NCI-H226) [µM]	GI50 (NCI-H322M) [µM]	GI50 (NCI-H460) [µM]	GI50 (NCI-H522) [µM]	GI50 (HCT-116) [µM]	GI50 (KM12) [µM]	GI50 (SF-268) [µM]	GI50 (SNB-75) [µM]	GI50 (U-251) [µM]	GI50 (LOX IMVI) [µM]	GI50 (Malme-3M) [µM]	GI50 (M14) [µM]	GI50 (SK-MEL-28) [µM]	GI50 (UACC-257) [µM]	GI50 (UACC-62) [µM]	further results
COc1cc(C(=O)N2CCN(C(=O)c3cc(OC)c(OC)c(OC)c3)C2=S)cc(OC)c1OC	7	16	23.5	15.2	16.1	19.5	17.4	27.2	3.7	18.2	14.2	11.5	7.1	16.3	15.4	13.4	16.8	17.2	21.7	14.9	GI50 (IGROV-1): 24.7 µM; GI50 (OVCAR-3): 15.2 µM; GI50 (OVCAR-8): 21.9 µM; GI50 (SK-OV-3): 20.2 µM; GI50 (786-0): 11.4 µM; GI50 (A498): 17.7 µM; GI50 (ACHN): 17.8 µM; GI50 (CAKI-1): 12.3 µM; GI50 (SN12C): 17.1 µM; GI50 (TK-10): 17 µM; GI50 (PC-3): 15 µM; GI50 (DU-145): 13.6 µM; GI50 (MCF7): 5.2 µM; GI50 (MDA-MB-231): 16.7 µM; GI50 [1]: 24.7 µM; GI50 (MDA-MB-435): 13.1 µM; GI50 (MDA-N): 15 µM; GI50 (BT-549): 17.4 µM
O=C(c1ccco1)N1CCN(C(=O)c2ccco2)C1=S	7.4	4	0.3	8.7	12.7	28.7	15.7	3.3	3.1	7.3	4	2.7	10.4	9	3.4	3.7	7.7	5.5	4.6	3.2	GI50 (EKVX): 13.4 µM; GI50 (IGROV-1): 6.7 µM; GI50 (OVCAR-3): 2.7 µM; GI50 (OVCAR-8): 8.8 µM; GI50 (SK-OV-3): 16 µM; GI50 (786-0): 3.3 µM; GI50 (A498): 16.6 µM; GI50 (ACHN): 4.7 µM; GI50 (CAKI-1): 5.1 µM; GI50 (SN12C): 3.5 µM; GI50 (TK-10): 6.3 µM; GI50 (PC-3): 3.9 µM; GI50 (DU-145): 2.7 µM; GI50 (MCF7): 3 µM; GI50 (MDA-MB-231): 12.2 µM; GI50 [1]: 6.8 µM; GI50 (MDA-MB-435): 4 µM; GI50 (MDA-N): 5 µM; GI50 (BT-549): 4.6 µM
O=C(c1ccc(Cl)c(Cl)c1)N1CCN(C(=O)c2ccc(Cl)c(Cl)c2)C1=S	4.6	12.7	15.7	17.6	20	19	19.8	22	6.1	18.1	16.1	16.8	18.9	16.4	7.6	14.9	19.6	30.6	17.3	18.1	GI50 (EKVX): 20.8 µM; GI50 (IGROV-1): 19.7 µM; GI50 (OVCAR-3): 17.1 µM; GI50 (OVCAR-8): 19 µM; GI50 (SK-OV-3): 18.2 µM; GI50 (786-0): 7.2 µM; GI50 (A498): 20.2 µM; GI50 (ACHN): 19.2 µM; GI50 (CAKI-1): 14 µM; GI50 (SN12C): 18.3 µM; GI50 (TK-10): 18.5 µM; GI50 (PC-3): 16.7 µM; GI50 (DU-145): 14.7 µM; GI50 (MCF7): 5.6 µM; GI50 (MDA-MB-231): 18.8 µM; GI50 [1]: 29.1 µM; GI50 (MDA-MB-435): 15.4 µM; GI50 (MDA-N): 18.3 µM; GI50 (BT-549): 23.6 µM
